From ChEMBL document CHEMBL1156227, “New aromatic monoesters of alpha-aminoaralkylphosphonic acids as inhibitors of aminopeptidase N/CD13” (Bioorg Med Chem, 2010)

What was measured:
[1] = biological target: T1, Aminopeptidase N (Sus scrofa, UniProt P15145); experiment: Inhibition of pig kidney aminopeptidase N using Leu-AMC as substrate
T1 sequence (P15145 whole entry): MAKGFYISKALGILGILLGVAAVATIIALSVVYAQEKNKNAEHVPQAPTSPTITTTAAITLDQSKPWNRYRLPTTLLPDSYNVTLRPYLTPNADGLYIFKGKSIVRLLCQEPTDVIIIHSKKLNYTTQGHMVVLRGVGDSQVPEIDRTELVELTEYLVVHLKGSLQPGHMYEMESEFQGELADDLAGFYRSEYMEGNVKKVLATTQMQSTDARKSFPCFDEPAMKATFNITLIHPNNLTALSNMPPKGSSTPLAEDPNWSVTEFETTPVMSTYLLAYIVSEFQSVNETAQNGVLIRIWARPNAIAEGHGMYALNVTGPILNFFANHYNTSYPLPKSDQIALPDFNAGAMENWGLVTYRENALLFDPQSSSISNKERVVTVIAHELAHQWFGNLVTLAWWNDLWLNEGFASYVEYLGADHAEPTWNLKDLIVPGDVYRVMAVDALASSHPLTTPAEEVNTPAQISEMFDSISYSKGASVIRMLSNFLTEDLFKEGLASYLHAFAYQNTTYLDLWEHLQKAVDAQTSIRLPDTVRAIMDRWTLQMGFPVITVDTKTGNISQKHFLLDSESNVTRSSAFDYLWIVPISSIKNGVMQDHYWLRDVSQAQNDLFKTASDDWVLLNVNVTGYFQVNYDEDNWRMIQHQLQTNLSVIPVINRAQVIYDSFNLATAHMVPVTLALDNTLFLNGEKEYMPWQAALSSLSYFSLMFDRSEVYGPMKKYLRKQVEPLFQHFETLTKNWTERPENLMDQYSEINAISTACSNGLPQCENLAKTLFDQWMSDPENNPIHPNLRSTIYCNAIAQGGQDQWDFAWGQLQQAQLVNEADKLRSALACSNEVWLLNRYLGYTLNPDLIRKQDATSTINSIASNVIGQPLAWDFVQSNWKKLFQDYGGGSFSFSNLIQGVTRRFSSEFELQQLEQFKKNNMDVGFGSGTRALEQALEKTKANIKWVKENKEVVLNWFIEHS

[2] = biological target: Aminopeptidase N (Homo sapiens, UniProt P15144); experiment: Inhibition of aminopeptidase N
[3] = biological target: Cytosol aminopeptidase (Homo sapiens, UniProt P28838); experiment: Inhibition of leucine aminopeptidase
[4] = tested on: PANC-1; experiment: Cytotoxicity against human PANC1 cells assessed as cell growth inhibition after 72 hrs by XTT assay; assay type: functional; parameters: scale not given: the % may be the effect or the level left
Summary of the method: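 PANC-1 cells grown adherent in DMEM with 2 mM L-glutamine, 10% uninactivated FBS and 1% penicillin–streptomycin at 37 °C, 5% CO2. Treated 72 h with inhibitor (0–300 μM; stocks in 0.1 M NaOH, diluted in medium; vehicle controls), alone or with TNF-α (0–30 μg/ml). XTT added for 4 h; absorbance read at 490 nm and normalised to untreated cultures; mean ± one SD.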

[5] = tested on: HT-1080; experiment: Cytotoxicity against human HT1080 cells assessed as cell growth inhibition after 72 hrs by XTT assay; assay type: functional; parameters: scale not given: the % may be the effect or the level left
Summary of the method: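 HT-1080 cells cultured adherent in DMEM with 2 mM L-glutamine, 10% heat-inactivated FBS and 1% penicillin–streptomycin at 37 °C, 5% CO2. Exposed 72 h to inhibitor (0–300 μM from 0.1 M NaOH stocks diluted in medium; NaOH vehicle controls), with or without TNF-α (0–30 μg/ml). XTT for 4 h, absorbance at 490 nm, growth expressed relative to untreated cells; mean ± one SD.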

[6] = tested on: HT-1080; experiment: Cytotoxicity against human HT1080 cells assessed as cell growth inhibition after 72 hrs by XTT assay in the presence of TNFalpha relative to control; assay type: functional; parameters: scale not given: the % may be the effect or the level left
Summary of the method: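 HT-1080 cells grown adherent in DMEM with 2 mM L-glutamine, 10% heat-inactivated FBS and penicillin–streptomycin at 37 °C, 5% CO2. Inhibitor (0–300 μM, from 0.1 M NaOH stock, diluted in medium) co-applied with TNF-α (0–30 μg/ml) for 72 h. Controls received matching 0.1 M NaOH. XTT added for 4 h, A490 read, normalised to untreated cells.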

[7] = tested on: PANC-1; experiment: Cytotoxicity against human PANC1 cells assessed as cell growth inhibition at 300 uM after 72 hrs by XTT assay relative to control; assay type: functional; parameters: scale not given: the % may be the effect or the level left
Summary of the method: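 PANC-1 cells cultured adherent in DMEM with 2 mM L-glutamine, 10% non-heat-inactivated FBS and penicillin–streptomycin at 37 °C, 5% CO2. Inhibitor (0–300 μM, 0.1 M NaOH stock diluted in medium) applied 72 h, with controls given matching 0.1 M NaOH. XTT incubation 4 h, A490 read, values normalised to untreated culture as percentage growth.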

[8] = tested on: HT-1080; experiment: Cytotoxicity against human HT1080 cells assessed as cell growth inhibition at 300 uM after 72 hrs by XTT assay relative to control; assay type: functional; parameters: scale not given: the % may be the effect or the level left
Summary of the method: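 HT-1080 cells kept adherent in DMEM plus 2 mM L-glutamine, 10% heat-inactivated FBS and penicillin–streptomycin at 37 °C, 5% CO2. Exposed 72 h to inhibitor (0–300 μM; 0.1 M NaOH stock diluted in medium), with vehicle controls given matching 0.1 M NaOH. XTT staining for 4 h, absorbance at 490 nm, expressed as percentage growth relative to untreated culture.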

Sequence of Cytosol aminopeptidase (P28838 whole entry): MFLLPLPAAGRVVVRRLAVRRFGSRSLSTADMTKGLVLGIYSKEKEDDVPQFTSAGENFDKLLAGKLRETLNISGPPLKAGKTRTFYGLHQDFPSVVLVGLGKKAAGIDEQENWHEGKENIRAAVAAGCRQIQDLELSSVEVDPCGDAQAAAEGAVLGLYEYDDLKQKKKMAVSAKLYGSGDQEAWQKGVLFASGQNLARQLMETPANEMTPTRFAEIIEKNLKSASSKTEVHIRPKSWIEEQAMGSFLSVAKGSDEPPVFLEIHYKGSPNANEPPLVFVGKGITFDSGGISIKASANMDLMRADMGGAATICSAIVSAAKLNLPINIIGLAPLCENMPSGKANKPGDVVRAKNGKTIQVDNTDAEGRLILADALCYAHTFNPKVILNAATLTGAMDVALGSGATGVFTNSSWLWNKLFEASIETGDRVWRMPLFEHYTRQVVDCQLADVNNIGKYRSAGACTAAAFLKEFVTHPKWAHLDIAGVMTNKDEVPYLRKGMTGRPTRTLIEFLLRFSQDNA
Sequence of Aminopeptidase N (Homo sapiens, UniProt P15144) (P15144 whole entry): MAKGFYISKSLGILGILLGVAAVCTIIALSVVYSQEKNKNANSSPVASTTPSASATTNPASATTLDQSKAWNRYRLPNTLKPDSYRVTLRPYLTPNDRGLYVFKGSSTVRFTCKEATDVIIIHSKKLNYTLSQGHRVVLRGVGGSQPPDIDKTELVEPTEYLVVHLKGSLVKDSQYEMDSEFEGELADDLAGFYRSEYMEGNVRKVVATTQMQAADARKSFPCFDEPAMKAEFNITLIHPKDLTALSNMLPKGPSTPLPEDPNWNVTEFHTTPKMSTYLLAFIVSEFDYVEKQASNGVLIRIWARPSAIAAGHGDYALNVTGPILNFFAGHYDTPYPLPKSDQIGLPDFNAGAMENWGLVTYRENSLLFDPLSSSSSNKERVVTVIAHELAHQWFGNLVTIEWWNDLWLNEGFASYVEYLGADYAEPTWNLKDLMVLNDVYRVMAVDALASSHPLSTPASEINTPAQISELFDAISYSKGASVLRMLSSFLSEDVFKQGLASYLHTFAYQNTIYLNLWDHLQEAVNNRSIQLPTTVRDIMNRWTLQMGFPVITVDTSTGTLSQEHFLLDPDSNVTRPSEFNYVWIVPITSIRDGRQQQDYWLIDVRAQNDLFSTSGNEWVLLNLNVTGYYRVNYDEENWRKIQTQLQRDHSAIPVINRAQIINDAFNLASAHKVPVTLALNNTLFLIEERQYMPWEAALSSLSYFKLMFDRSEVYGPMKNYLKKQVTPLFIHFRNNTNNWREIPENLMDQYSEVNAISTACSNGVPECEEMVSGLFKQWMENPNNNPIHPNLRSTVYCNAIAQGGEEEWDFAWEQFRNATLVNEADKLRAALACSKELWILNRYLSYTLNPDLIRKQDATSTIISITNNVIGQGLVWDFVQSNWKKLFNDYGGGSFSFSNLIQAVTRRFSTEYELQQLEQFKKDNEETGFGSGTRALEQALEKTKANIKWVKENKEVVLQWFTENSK

| SMILES | IC50 [1] | also measured |
| --- | --- | --- |
| CC(C)(C)c1ccc(OP(=O)(O)C(N)CCc2ccccc2)cc1 (stereo unspecified) | 1.9 µM |  |
| CCCCCC(N)P(=O)(O)Oc1ccccc1 (stereo unspecified) | 4.8 µM |  |
| CCCCC(N)P(=O)(O)O (stereo unspecified) | 75 µM |  |
| CC(C)c1ccc(OP(=O)(O)C(N)CCc2ccccc2)cc1 (stereo unspecified) | 0.5 µM |  |
| CCc1ccc(OP(=O)(O)C(C)N)cc1 (stereo unspecified) | 8.3 µM |  |
| CCCCC(N)P(=O)(O)Oc1ccc(OC)cc1 (stereo unspecified) | 210 µM |  |
| CC(C)C(N)P(=O)(O)O (stereo unspecified) | 104 µM |  |
| CC(C)CC(N)P(=O)(O)Oc1ccccc1 (stereo unspecified) | 9.3 µM | Ki [2]: 53 µM; Ki [3]: 0.23 µM |
| CCC(N)P(=O)(O)Oc1ccc(C(=O)O)cc1 (stereo unspecified) | 200 µM |  |
| CCCCC(N)P(=O)(O)Oc1ccc(C)cc1 (stereo unspecified) | 1 µM |  |
| CCC(N)P(=O)(O)Oc1ccc(C)c(C)c1 (stereo unspecified) | 3 µM |  |
| Cc1cc(C)c(C)c(OP(=O)(O)C(C)N)c1 (stereo unspecified) | 14 µM |  |
| CC(N)P(=O)(O)Oc1ccc(C(C)(C)C)cc1 (stereo unspecified) | 8.2 µM |  |
| CC(C)C(N)P(=O)(O)Oc1ccccc1 (stereo unspecified) | 14 µM |  |
| Cc1ccc(OP(=O)(O)C(N)CCc2ccccc2)cc1C (stereo unspecified) | 2.2 µM |  |
| CCC(N)P(=O)(O)Oc1ccc(C)cc1 (stereo unspecified) | 7 µM |  |
| NC(CCc1ccccc1)P(=O)(O)Oc1ccccc1 (stereo unspecified) | 6.2 µM |  |
| NC(Cc1ccccc1)P(=O)(O)O (stereo unspecified) | 54 µM | Ki [2]: 27.5 µM; Ki [3]: 0.42 µM |
| NC(Cc1ccccc1)P(=O)(O)Oc1ccccc1 (stereo unspecified) | 8.2 µM | Ki [2]: 27.5 µM; Ki [3]: 0.42 µM |
| CCC(N)P(=O)(O)O (stereo unspecified) | 50 µM |  |

| SMILES | IC50 [1] | also measured |
| --- | --- | --- |
| CCCCC(N)P(=O)(O)Oc1ccc(C)c(C)c1 (stereo unspecified) | 1.4 µM |  |
| CCCC(N)P(=O)(O)O (stereo unspecified) | 15 µM |  |
| CCCCCC(N)P(=O)(O)O (stereo unspecified) | 8.3 µM |  |
| COc1ccc(OP(=O)(O)C(N)CCc2ccccc2)cc1 (stereo unspecified) | 2.9 µM |  |
| CCC(N)P(=O)(O)Oc1cc(C)ccc1C (stereo unspecified) | 120 µM |  |
| Cc1ccc(C)c(OP(=O)(O)C(N)CCc2ccccc2)c1 (stereo unspecified) | 15 µM |  |
| CC(N)P(=O)(O)O (stereo unspecified) | 42 µM |  |
| Cc1cc(C)c(C)c(OP(=O)(O)C(N)CCc2ccccc2)c1 (stereo unspecified) | 5 µM |  |
| CC(C)C[C@H](NC(=O)[C@@H](O)[C@H](N)Cc1ccccc1)C(=O)O [UBENIMEX] |  | Activity [4]: < 10%; Activity [5]: < 10% |
| CCCCC(N)P(=O)(O)Oc1cc(C)ccc1C (stereo unspecified) | 200 µM |  |
| CCCCC(N)P(=O)(O)Oc1ccc(C(=O)O)cc1 (stereo unspecified) | 55 µM |  |
| CCc1ccc(OP(=O)(O)C(N)CCc2ccccc2)cc1 (stereo unspecified) | 13 µM |  |
| NC(c1ccccc1)P(=O)(O)Oc1ccccc1 (stereo unspecified) | 21 µM |  |
| CCC(CC)C(N)P(=O)(O)Oc1ccccc1 (stereo unspecified) | > 100 µM |  |
| CCCCC(N)P(=O)(O)Oc1ccccc1 (stereo unspecified) | 5.6 µM |  |
| CC(C)(C)CC(C)(C)c1ccc(OP(=O)(O)C(N)CCc2ccccc2)cc1 (stereo unspecified) | 6.3 µM |  |
| CCC(N)P(=O)(O)Oc1ccc(C(C)(C)C)cc1 (stereo unspecified) | 1.1 µM | Activity [6]: 60%; Activity [7]: 26%; Activity [8]: 36% |
| CC(C)CC(N)P(=O)(O)O (stereo unspecified) | 37 µM | Ki [2]: 53 µM |
| NC(c1ccccc1)P(=O)(O)O (stereo unspecified) [AMINO(PHENYL)METHYLPHOSPHONIC ACID] | 220 µM |  |
| NC(CCc1ccccc1)P(=O)(O)Oc1ccc(C(=O)O)cc1 (stereo unspecified) | 22 µM |  |
